The record followed here is ChEMBL document CHEMBL4513216, “Probing the Open Global Health Chemical Diversity Library for Multistage-Active Starting Points for Next-Generation Antimalarials” (ACS Infect Dis, 2020).

Each structure is given as a SMILES string.

The nature of the data set: Toxicity liver stage against HepG2, at 10uM. In kind it is cell-based. Also on record: test concentration 10 uM, cell line HepG2-A16-CD81EGFP. Particulars: human, HepG2-A16-CD81EGFP cells; read-out: INHIBITION
A digest of the protocol: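 Uninfected HepG2-A16-CD81EGFP cells, 3 × 10^3 per well, 1536-well, plated on prespotted compound at 10 μM final, parasite-free screening media added to match infected plates; puromycin 10 μM positive, DMSO 0.5% negative; run in parallel with 48 h PbLuc assay at 37 °C, 5% CO2; viability by CellTiter-Glo luminescence, normalized to controls.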

Regarding `NC(=O)C1CCN(C(=O)NCc2ccc3c(c2)OCCO3)CC1`, the cytotoxicity at 10 µM was -8.14%.

Turning to `CC(C)c1nc2cc(NC(=O)c3n[nH]c4c3CCC4)ccc2n1C`, the cytotoxicity at 10 µM was -5.37%.

Take `Cc1nc(CN2CCOC(c3ccc(Cl)cc3)C2)oc1C` (centres undefined): the cytotoxicity at 10 µM was -10.1%.

Take `CCOC(=O)CC1(Nc2nc(C)nc3c2cnn3C)CCCCC1`: the cytotoxicity at 10 µM was 5.03%.

For `O=C(NCc1ccc(F)cc1)N1CCN(CC(O)C2CC2)CC1` (centres undefined), the cytotoxicity at 10 µM stood at 8.88%.

Turning to `CCOCCCNC(=O)CN(c1cccc(F)c1)S(C)(=O)=O`, the cytotoxicity at 10 µM is 7.77%.

As to `Fc1cnc(N2CCO[C@H]3CN(CC4CCCCC4)C[C@H]32)nc1`, the cytotoxicity at 10 µM stood at 6.61%.

In the case of `Fc1ccc(-c2nc(CN3CCn4c(nnc4C4CC4)C3)co2)cc1`, the cytotoxicity at 10 µM is -7.72%.

`COc1cc(CNc2cnn(CC(F)F)c2)ccc1O`: the cytotoxicity at 10 µM amounted to 0.553%.

For `CCCc1nc(CN2CCCN(Cc3nccn3C)CC2)no1`, the cytotoxicity at 10 µM is -3.33%.

As for `CCc1nnc(SCc2cc(=O)n3c4c(sc3n2)CCCC4)[nH]1`, the cytotoxicity at 10 µM was -3.91%.

For the compound `COc1ccccc1CC(=O)NCc1c(C)nc2cc(=O)[nH]n2c1C`, the cytotoxicity at 10 µM is -6.8%.

Consider `CN(C)CC(c1ccccc1)N(C)C(=O)c1cccc(NCC(=O)O)c1` (centres undefined), for which the cytotoxicity at 10 µM turned out to be 3.7%.

For the compound `CC(=O)Cn1c(C)cc(=O)c2cc(F)ccc21`, the cytotoxicity at 10 µM is -4.46%.

Take `CO[C@@H]1CCC[C@@H](NC(=O)C(C)(C)c2cccc(F)c2)[C@H]1O`: the cytotoxicity at 10 µM was -1.09%.

Turning to `CC(C)c1nc(N2CC[C@@H](N(C)CCc3ccccn3)[C@H](O)C2)no1`, the cytotoxicity at 10 µM was -0.662%.

Consider `CCNC(=O)NC1CCCN(c2ccc(C)cc2)C1=O` (centres undefined), for which the cytotoxicity at 10 µM is 0.732%.

Turning to `COCCN1C(=O)CC[C@@H]2[C@H]1CCN2Cc1cccc(C#N)c1`, the cytotoxicity at 10 µM is -33.1%.

Take `Cc1c(NC(=O)N(C)CCn2cnnc2)cccc1OC1CCCC1`: the cytotoxicity at 10 µM was -0.509%.

As for `CC(C)(C)c1cc(NC(=O)CN2CCCC2Cn2cncn2)on1` (centres undefined), the cytotoxicity at 10 µM was found to be 5.91%.

Consider `CCN1CCC12CCN(C(=O)c1ccsc1)C2` (centres undefined), for which the cytotoxicity at 10 µM was -148%.

`COc1ccc(CN2CCCN(c3cc(C(N)=O)ccn3)CC2)cc1`: the cytotoxicity at 10 µM is 11%.

As to `OC1CN(c2nc3c(C(F)(F)F)cccc3s2)C1`, the cytotoxicity at 10 µM is -8.37%.

Regarding `CC(C)Sc1ncccc1C(=O)NCc1ccc(O)cc1`, the cytotoxicity at 10 µM was -3.29%.

As to `Cc1ncsc1C(=O)NC1CCN(CCC(=O)Nc2ccccc2)CC1`, the cytotoxicity at 10 µM was -1.39%.

Turning to `CS(=O)(=O)NCc1cncc2c1CCN(C(=O)N1CCCC1)C2`, the cytotoxicity at 10 µM was determined as 12.8%.

In the case of `Cn1cc(Nc2cccc(C(=O)N(CC(N)=O)C3CCCC3)c2)cn1`, the cytotoxicity at 10 µM is -1.78%.

`CCCN(C)c1ccc(C(=O)Nc2c(C)nn(C(C)C)c2C)cc1`: the cytotoxicity at 10 µM was -2.84%.

Regarding `O=C(Cn1cc(C(=O)O)ccc1=O)Nc1ccc(Cl)cc1F`, the cytotoxicity at 10 µM was -6.94%.

As for `CC(C)c1noc(C(C)N2CCN(Cc3ccccc3C#N)CC2)n1` (centres undefined), the cytotoxicity at 10 µM was -8.13%.

For the compound `COc1ccccc1C1CNCCN1C(C)=O` (centres undefined), the cytotoxicity at 10 µM is 3.6%.

On to `Cc1nc(CN2CCCC(Cn3cncn3)C2)no1` (centres undefined), for which the cytotoxicity at 10 µM was determined as 4.34%.

Consider `Cc1ncncc1-c1ccnc(N)n1`, for which the cytotoxicity at 10 µM was -7.22%.

Regarding `O=S(=O)(C1CC1)N1CCCn2nnc(Cn3cccc3)c2C1`, the cytotoxicity at 10 µM was determined as 9.39%.

As for `O=C(NCCc1ccco1)Nc1cc(C(F)(F)F)c[nH]c1=O`, the cytotoxicity at 10 µM is -12.3%.

With `CCN1CCC(CNC(=O)C(c2ccccc2F)N(C)C)(N(C)C)CC1` (centres undefined), the cytotoxicity at 10 µM is -1.7%.

Turning to `CN(CCOc1cccc(S(C)(=O)=O)c1)CC(F)F`, the cytotoxicity at 10 µM came out at 13%.

For `Cc1nccc(-c2ccccc2)c1C(=O)N1CCC2(CCCO2)CC1`, the cytotoxicity at 10 µM is 2.34%.

For `COc1ccnc(CN2CCC(O)(c3ccc(C)cn3)CC2)c1OC`, the cytotoxicity at 10 µM is -138%.

Turning to `CCc1ccccc1Nc1noc2c1CN(C(=O)c1ccn(C)n1)CC2`, the cytotoxicity at 10 µM was 0.295%.

For the compound `CCc1cc(N2CCC(NCc3ccc(C)o3)CC2)ncn1`, the cytotoxicity at 10 µM is 2.84%.

As to `CCOc1ncccc1NC(=O)c1cc2c(s1)CCC2`, the cytotoxicity at 10 µM is -15%.

As to `CC(C)CNC(=O)C1=NOC2(CCN(Cc3ccc(C(C)C)cc3)C2)C1` (centres undefined), the cytotoxicity at 10 µM amounted to 32.3%.

Consider `COc1ccc(C(=O)NCc2ccc(C(=O)O)o2)cc1`, for which the cytotoxicity at 10 µM was -0.806%.

With `CSCCC(=O)N1CCCC1c1ccsc1` (centres undefined), the cytotoxicity at 10 µM was -20.3%.

For `CNC(=O)Cc1ccccc1NC(=O)N[C@H]1c2ccccc2C[C@H]1O`, the cytotoxicity at 10 µM was -36.1%.

`O=C(c1ccc(OCC2CC2)nc1)N1CCCC(n2cccn2)C1` (centres undefined): the cytotoxicity at 10 µM was -12.4%.

For `Cc1cc(C(=O)N(C)Cc2cnn(C)c2C)n(C)n1`, the cytotoxicity at 10 µM was 8.19%.

With `CCOC1CCCN(C(=O)c2[nH]nc(C(C)C)c2Br)C1` (centres undefined), the cytotoxicity at 10 µM was -6.78%.

Take `CCn1c(C)nnc1Sc1nn2cc(C)nc2s1`: the cytotoxicity at 10 µM was -1.99%.

In the case of `CCCC(O)CN1CCC(=O)N(C)Cc2cc(F)ccc21` (centres undefined), the cytotoxicity at 10 µM is -124%.

In the case of `COCc1cccc(S(=O)(=O)Nc2ncc(C)s2)c1`, the cytotoxicity at 10 µM was -8.13%.

Turning to `O=C1N(Cc2cccc(F)c2F)CCCC1(O)CNC1CCCC1` (centres undefined), the cytotoxicity at 10 µM was 13.8%.

As to `Cc1nc2cc(O)nn2c(C)c1CCC(=O)NCCc1nccn1C`, the cytotoxicity at 10 µM is -0.84%.

Consider `CCN1CCCC1(C)c1nc(C)cc(N)n1` (centres undefined), for which the cytotoxicity at 10 µM was -2.17%.

Take `COc1cc(C(=O)N(Cc2cnn(C)c2)C(C)C)ccc1C`: the cytotoxicity at 10 µM was -3.14%.

As to `CC(C)NC(=O)CNC(=O)C12CCC(=O)N1c1cc(Cl)ccc1S2` (centres undefined), the cytotoxicity at 10 µM was 11.7%.

On to `Cc1cccc(CN2CCCC(O)(CNCCN3CCCCC3)C2=O)c1` (centres undefined), for which the cytotoxicity at 10 µM was 1.02%.

As to `Cc1cc(NC(=O)CN2CCn3c(nnc3-c3ccccc3)C2)no1`, the cytotoxicity at 10 µM was -2.38%.

As to `CN(Cc1nc(-c2cccs2)no1)Cc1nc2c(s1)CCCC2`, the cytotoxicity at 10 µM is 3.01%.

With `CC(C)Cc1cc(NC(=O)N2CCC(Oc3cccnc3)C2)n(C)n1` (centres undefined), the cytotoxicity at 10 µM is -4.71%.

With `Cc1ccc2[nH]c([C@H]3CCN(CC4CCCCC4)C3)nc2c1`, the cytotoxicity at 10 µM was -3.45%.

Regarding `Cc1cc(CN(Cc2cccnc2)CC2CCCO2)on1` (centres undefined), the cytotoxicity at 10 µM was -7.03%.

As for `O=C(c1ccc2[nH]ccc2c1)N1Cc2nc(CN3CCCCC3)oc2C1`, the cytotoxicity at 10 µM was determined as 9.58%.

Turning to `c1ccc(CC2(CNCc3ncc[nH]3)CCC2)cc1`, the cytotoxicity at 10 µM was found to be 0.458%.

With `CN1C(=O)C2(CCN(Cc3nccn3C)CC2)c2ccccc21`, the cytotoxicity at 10 µM is 1.49%.

Take `CN(CCc1noc(C2CC2)n1)C(=O)CN1C(=O)COc2ccccc21`: the cytotoxicity at 10 µM is -141%.

For the compound `CC(C)c1cc(NCC(C)N2CCCC2)n2nccc2n1` (centres undefined), the cytotoxicity at 10 µM is -12.4%.

In the case of `CCOc1ncccc1CNC(=O)Nc1ccc(OC)c(OC)c1`, the cytotoxicity at 10 µM is -3.82%.

Regarding `CC1=Nc2c(c(=O)[nH]n2C(C)C)C(c2cccs2)S1` (centres undefined), the cytotoxicity at 10 µM is 3.67%.

As for `O=S(=O)(NCCCn1cncn1)c1ccc2c(c1)OCCCO2`, the cytotoxicity at 10 µM was 3.51%.

As for `Cc1nn(C)cc1C(=O)N1CCCC(c2nccn2CC2CCC2)C1` (centres undefined), the cytotoxicity at 10 µM was determined as 2.52%.

Regarding `O=C1NC2(CCN(CC3CC3)CC2)CC1c1ccccc1` (centres undefined), the cytotoxicity at 10 µM was -7.64%.

With `CC(C)CN1CCNC(=O)C12CCN(C(=O)c1ccccn1)CC2`, the cytotoxicity at 10 µM came out at 5.25%.

For the compound `Cc1ccc(-c2cnnc(N3CCCC3c3nonc3C)n2)o1` (centres undefined), the cytotoxicity at 10 µM was 5.46%.

`CCOC(=O)NCCC(=O)NCc1ccc(Oc2ccc(F)cc2)nc1`: the cytotoxicity at 10 µM is -18.9%.

Take `CN(Cc1c(Cl)ccc2cccnc12)CC(C)(CO)CO`: the cytotoxicity at 10 µM is 7.6%.

`COCCN1C[C@@H](C)[C@@]2(COCCN(C(=O)c3ccccn3)C2)C1`: the cytotoxicity at 10 µM came to 9.58%.

`CCC(=O)N1CCC(Cc2nccnc2Nc2ccccn2)CC1`: the cytotoxicity at 10 µM was 5.82%.

Turning to `COc1ccc(CCN2CCC(N3CCN(C)C3=O)CC2)cc1`, the cytotoxicity at 10 µM was -6.64%.

For `O=C(NCC1CCCO1)c1c(-n2cnnn2)sc2c1CCC2` (centres undefined), the cytotoxicity at 10 µM is -16.3%.

As to `CCCn1nccc1NC(=O)CN1CCn2c(nnc2C2CC2)C1`, the cytotoxicity at 10 µM is -8%.

Regarding `Cc1nn(C)c(C)c1C(=O)N1CCN(c2ccncc2Cl)CC1`, the cytotoxicity at 10 µM is -2.25%.

In the case of `COCCS(=O)(=O)Nc1ccc(-n2nccc2C(F)(F)F)cc1`, the cytotoxicity at 10 µM was 1.26%.

`Cc1cn[nH]c1C1COCCN1S(=O)(=O)c1cn[nH]c1` (centres undefined): the cytotoxicity at 10 µM is -24.6%.

Consider `CCc1nc(C2CCCN2Cc2nc3ccccc3o2)no1` (centres undefined), for which the cytotoxicity at 10 µM was determined as 3.06%.

Turning to `CC[C@@]1(O)CCN(C(=O)CCc2cnn(C)c2)C[C@H]1O`, the cytotoxicity at 10 µM is -0.634%.

Regarding `CSCC(CCO)NC(=O)c1cccc(F)c1Cl` (centres undefined), the cytotoxicity at 10 µM worked out at 11.7%.

Regarding `CCC1(CC)CC(=O)N(CC(O)c2cccc(F)c2)C1=O` (centres undefined), the cytotoxicity at 10 µM is -3.43%.

On to `Cc1nn(C)c(C)c1C1CCCN1Cc1nc(-c2ccccn2)no1` (centres undefined), for which the cytotoxicity at 10 µM was -5.29%.

As for `Cc1nc(C2CCCNC2)cc(N(C)CCc2cn[nH]c2)n1` (centres undefined), the cytotoxicity at 10 µM was -9.91%.

On to `CC(C)NC(=O)NCC(Cc1ccc(F)cc1)C(N)=O` (centres undefined), for which the cytotoxicity at 10 µM stood at 12.8%.

As for `COc1ccc(CN2C[C@H](OCC3CCOCC3)[C@H]3COC[C@H]32)cc1`, the cytotoxicity at 10 µM is -9.78%.

As to `Cc1nc(-c2nnc[nH]2)sc1C(=O)N1CCCC1c1ccsc1` (centres undefined), the cytotoxicity at 10 µM is -3.34%.

Take `Cc1nc(COCc2cnc3n2CCN(C)C3C)cs1` (centres undefined): the cytotoxicity at 10 µM came to 6.01%.

As to `CC(Cn1cccn1)NC(=O)NCc1cccs1` (centres undefined), the cytotoxicity at 10 µM is -0.12%.

As to `Cc1nc(CN(C)C2CCN(Cc3cnc(C)s3)C2)no1` (centres undefined), the cytotoxicity at 10 µM was -4.8%.

For the compound `COc1ccc(-c2nc(CN3CCCS3(=O)=O)co2)cc1`, the cytotoxicity at 10 µM is -6.24%.

Take `CC(NS(C)(=O)=O)C(=O)N(C)Cc1csc(-c2ccccc2)n1` (centres undefined): the cytotoxicity at 10 µM was 2.5%.
